We go through two molecules from ChEMBL document CHEMBL3352316, “Optimization of physicochemical properties and safety profile of novel bacterial topoisomerase type II inhibitors (NBTIs) with activity against Pseudomonas aeruginosa” (Bioorg Med Chem, 2014).

Data set [1] can be described thus: Aqueous solubility of the compound. To be noted: buffer. Format: physicochemical.
Data set [2] deals with Escherichia coli. Put plainly: Antimicrobial activity against Escherichia coli W3110 after 18 to 20 hrs by broth microdilution. Format: functional. The following applies: K-12 substr. W3110. In short, it runs like this: (§1)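 Broth microdilution followed CLSI guidelines in Mueller Hinton broth. Inocula were grown 18–20 h at 35 °C on blood agar. Compound in DMSO was tested in doubling dilutions from 64 to 0.06 µg/mL, at 2% DMSO final. Plates were incubated 18–20 h and read at OD 620 nm. MIC was taken as the concentration giving >90% growth inhibition.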

The nature of data set [3]: Inhibition of Escherichia coli topoisomerase IV ATPase activity.
In data set [4] the test system is Pseudomonas aeruginosa. Put plainly: Antimicrobial activity against Pseudomonas aeruginosa clinical isolate after 18 to 20 hrs by broth microdilution. Format: functional. In short, it runs like this:
as §1

Data set [5] relates to Escherichia coli. The experiment in a line: Antimicrobial activity against Escherichia coli after 18 to 20 hrs by broth microdilution. Format: functional. Put shortly: as §1
In general terms: Dilution methods test growth across graded concentrations, often in twofold steps.

A further data set has as its system Klebsiella pneumoniae. Put plainly: Antimicrobial activity against Klebsiella pneumoniae after 18 to 20 hrs by broth microdilution. Format: functional. Put shortly: as §1
Data set [6] in a line: Volume of distribution in rat at 10 mg/kg, iv. Format: ADME, organism-based. Further details: dose 10 mg/kg, route intravenous. The following applies: in vivo. Put shortly: (§2)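 Male rats (Wistar Han) and Beagle dogs received 10 mg/kg as a 15 min iv infusion. Serial 200 µL whole-blood samples were taken from 0 to 24 h. Plasma levels were measured by LC–MS/MS against a standard curve after methanol protein precipitation. Parameters were estimated non-compartmentally.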

Data set [7] is described as follows: Half life in rat at 10 mg/kg, iv. Format: ADME, organism-based. The arrangement: dose 10 mg/kg, route intravenous. To be noted: in vivo. In short, it runs like this:
as §2

A short description of data set [8]: AUC in rat at 10 mg/kg, iv. To be noted: plasma. Format: ADME, organism-based. Further details: dose 10 mg/kg, route intravenous. Put shortly:
as §2

A short description of data set [9]: Clearance in beagle dog at 10 mg/kg, iv. Format: ADME, organism-based, Canis lupus familiaris. The arrangement: dose 10 mg/kg, route intravenous. The following applies: in vivo. In short, it runs like this:
as §2

A short description of data set [10]: Volume of distribution in beagle dog at 10 mg/kg, iv. The arrangement: dose 10 mg/kg, route intravenous. To be noted: in vivo. Format: ADME, organism-based, Canis lupus familiaris. Put shortly: as §2
Data set [11] can be described thus: Half life in beagle dog at 10 mg/kg, iv. Format: ADME, organism-based, Canis lupus familiaris. The arrangement: dose 10 mg/kg, route intravenous. To be noted: in vivo. In short, it runs like this: as §2
Data set [12] can be described thus: AUC in beagle dog at 10 mg/kg, iv. Format: ADME, organism-based, Canis lupus familiaris. The following applies: plasma. Further details: dose 10 mg/kg, route intravenous. In short, it runs like this: as §2
The target in data set [13] is Sodium-dependent noradrenaline transporter (Homo sapiens) (UniProt P23975). Put plainly: Inhibition of NET (unknown origin) at 30 uM.
Data set [14] deals with 5-hydroxytryptamine receptor 4 (Homo sapiens) (UniProt Q13639). Put plainly: Inhibition of 5-HT4 receptor (unknown origin) at 30 uM.
Data set [15] addresses Sodium-dependent serotonin transporter (Homo sapiens) (UniProt P31645). Put plainly: Inhibition of SERT (unknown origin) at 30 uM.
For data set [16], the target named is Potassium voltage-gated channel subfamily A member 5 (Homo sapiens, UniProt P22460). Put plainly: Inhibition of potassium channel Kv1.5 (unknown origin). Put shortly:
(§3)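 Automated IonWorks patch clamp was run on CHO or HEK cells expressing each channel. A channel-specific voltage pulse was applied before compound and again about 3 min after addition.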

The target of data set [17] is Voltage-dependent T-type calcium channel subunit alpha-1H (Homo sapiens, UniProt O95180). Put plainly: Inhibition of […] channel Cav3.2 (unknown origin). In short, it runs like this: as §3
Data set [18] deals with T1, Potassium/sodium hyperpolarization-activated cyclic nucleotide-gated channel 4 (Homo sapiens, UniProt Q9Y3Q4).
T1 sequence (Q9Y3Q4 whole entry): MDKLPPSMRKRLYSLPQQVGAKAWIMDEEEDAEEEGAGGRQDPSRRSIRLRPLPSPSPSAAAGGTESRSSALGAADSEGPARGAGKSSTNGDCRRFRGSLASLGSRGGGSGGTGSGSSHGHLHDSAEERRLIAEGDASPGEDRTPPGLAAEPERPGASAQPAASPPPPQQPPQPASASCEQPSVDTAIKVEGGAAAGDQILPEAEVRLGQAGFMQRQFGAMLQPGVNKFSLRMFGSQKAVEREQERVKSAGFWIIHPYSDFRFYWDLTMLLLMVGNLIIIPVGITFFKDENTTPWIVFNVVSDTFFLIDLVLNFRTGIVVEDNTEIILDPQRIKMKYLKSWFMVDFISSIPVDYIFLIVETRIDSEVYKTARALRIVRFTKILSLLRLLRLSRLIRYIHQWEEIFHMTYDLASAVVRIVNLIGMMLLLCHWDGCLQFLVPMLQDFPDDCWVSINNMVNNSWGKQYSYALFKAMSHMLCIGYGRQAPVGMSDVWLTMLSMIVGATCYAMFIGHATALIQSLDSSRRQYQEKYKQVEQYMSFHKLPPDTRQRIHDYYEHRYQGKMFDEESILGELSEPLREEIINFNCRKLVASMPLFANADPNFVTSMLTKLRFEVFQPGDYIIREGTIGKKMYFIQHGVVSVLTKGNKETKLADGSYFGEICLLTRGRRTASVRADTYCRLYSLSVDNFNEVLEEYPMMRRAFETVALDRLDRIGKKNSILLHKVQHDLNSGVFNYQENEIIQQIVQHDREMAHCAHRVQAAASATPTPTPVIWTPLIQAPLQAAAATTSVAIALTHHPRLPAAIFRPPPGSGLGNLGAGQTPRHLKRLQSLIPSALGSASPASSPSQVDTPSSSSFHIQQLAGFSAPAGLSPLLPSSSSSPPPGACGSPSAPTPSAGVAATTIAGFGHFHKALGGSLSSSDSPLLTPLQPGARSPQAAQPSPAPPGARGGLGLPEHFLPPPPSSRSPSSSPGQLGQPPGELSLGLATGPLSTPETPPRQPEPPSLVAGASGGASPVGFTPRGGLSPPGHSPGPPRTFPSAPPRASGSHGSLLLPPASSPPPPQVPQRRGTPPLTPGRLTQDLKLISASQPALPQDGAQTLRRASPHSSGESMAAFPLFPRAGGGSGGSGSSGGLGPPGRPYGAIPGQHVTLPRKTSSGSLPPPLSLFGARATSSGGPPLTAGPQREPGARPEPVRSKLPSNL
Put plainly: Inhibition of potassium channel HCN4 (unknown origin). In short, it runs like this:
as §3

The subject of data set [19] is Pseudomonas aeruginosa. The experiment in a line: Antimicrobial activity against Pseudomonas aeruginosa PAO1 in neutropenic mouse thigh infection model assessed as log reduction in CFU at 200 mg/kg/day, ip bid q12 regime starting 2 hrs after infection measured 24 hrs post start of treatment relative to control. Format: functional. The following applies: route intraperitoneal. Put shortly:
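CD-1 mice made neutropenic with intraperitoneal cyclophosphamide 4 days (150 mg/kg) and 1 day (100 mg/kg) before thigh infection with P. aeruginosa PAO1, target inoculum 5 × 10⁵ CFU. Groups of five dosed ip in 5% dextrose with lactic acid pH 5.0. Vehicle-only group included. Thighs removed 24 h after treatment start, weighed, homogenized and plated on tryptic soy agar, 37 °C overnight. Log CFU/g reduction is relative to starting inoculum.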

Another data set concerns Cavia porcellus. Put plainly: Cardiotoxicity in anesthetized guinea pig assessed as change in monophasic action potential duration at 90% repolarization at free drug 86 uM, iv as 17-min infusion. Format: toxicity, organism-based. The following applies: in vivo. In short, it runs like this:
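Male guinea pigs were anaesthetized with Nembutal, ventilated, vagotomized and given propranolol 0.5 mg/kg iv. MAPD90 was recorded during pacing. Compound in 5% dextrose was infused iv over two 17-min periods: 17 mg/kg at 0.1 mL/kg min, then 51 mg/kg at 0.2 mL/kg min. Blood was sampled at each level, and % change was taken from each animal's time-zero baseline.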

Data set [20] can be described thus: Ratio of fAUC to MIC in Pseudomonas aeruginosa PAO1 in neutropenic mouse thigh infection model at 100 mg/kg/day, ip bid of total 12 doses starting 2 h post infection. The following applies: route intraperitoneal.

≈ marks a conversion by molar mass, not a printed value.

Sodium-dependent serotonin transporter (Homo sapiens), sequence (P31645 whole entry, looked up): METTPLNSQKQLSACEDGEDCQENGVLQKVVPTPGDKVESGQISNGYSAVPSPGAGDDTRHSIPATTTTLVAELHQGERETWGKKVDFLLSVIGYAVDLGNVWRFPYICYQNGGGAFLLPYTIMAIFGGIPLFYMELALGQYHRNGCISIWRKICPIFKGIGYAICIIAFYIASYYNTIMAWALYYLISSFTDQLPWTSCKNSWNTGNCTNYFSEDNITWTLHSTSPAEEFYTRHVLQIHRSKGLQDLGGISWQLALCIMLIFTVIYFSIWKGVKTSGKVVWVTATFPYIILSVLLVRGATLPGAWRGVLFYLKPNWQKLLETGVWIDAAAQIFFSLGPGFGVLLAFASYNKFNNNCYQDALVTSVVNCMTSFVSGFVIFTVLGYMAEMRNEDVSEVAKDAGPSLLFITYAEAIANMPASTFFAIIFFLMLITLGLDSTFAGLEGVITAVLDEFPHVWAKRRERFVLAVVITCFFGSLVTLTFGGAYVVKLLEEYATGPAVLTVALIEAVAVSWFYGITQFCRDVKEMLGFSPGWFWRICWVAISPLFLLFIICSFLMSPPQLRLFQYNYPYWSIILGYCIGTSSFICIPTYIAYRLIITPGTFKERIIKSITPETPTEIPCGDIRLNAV
Voltage-dependent T-type calcium channel subunit alpha-1H, sequence (O95180 whole entry): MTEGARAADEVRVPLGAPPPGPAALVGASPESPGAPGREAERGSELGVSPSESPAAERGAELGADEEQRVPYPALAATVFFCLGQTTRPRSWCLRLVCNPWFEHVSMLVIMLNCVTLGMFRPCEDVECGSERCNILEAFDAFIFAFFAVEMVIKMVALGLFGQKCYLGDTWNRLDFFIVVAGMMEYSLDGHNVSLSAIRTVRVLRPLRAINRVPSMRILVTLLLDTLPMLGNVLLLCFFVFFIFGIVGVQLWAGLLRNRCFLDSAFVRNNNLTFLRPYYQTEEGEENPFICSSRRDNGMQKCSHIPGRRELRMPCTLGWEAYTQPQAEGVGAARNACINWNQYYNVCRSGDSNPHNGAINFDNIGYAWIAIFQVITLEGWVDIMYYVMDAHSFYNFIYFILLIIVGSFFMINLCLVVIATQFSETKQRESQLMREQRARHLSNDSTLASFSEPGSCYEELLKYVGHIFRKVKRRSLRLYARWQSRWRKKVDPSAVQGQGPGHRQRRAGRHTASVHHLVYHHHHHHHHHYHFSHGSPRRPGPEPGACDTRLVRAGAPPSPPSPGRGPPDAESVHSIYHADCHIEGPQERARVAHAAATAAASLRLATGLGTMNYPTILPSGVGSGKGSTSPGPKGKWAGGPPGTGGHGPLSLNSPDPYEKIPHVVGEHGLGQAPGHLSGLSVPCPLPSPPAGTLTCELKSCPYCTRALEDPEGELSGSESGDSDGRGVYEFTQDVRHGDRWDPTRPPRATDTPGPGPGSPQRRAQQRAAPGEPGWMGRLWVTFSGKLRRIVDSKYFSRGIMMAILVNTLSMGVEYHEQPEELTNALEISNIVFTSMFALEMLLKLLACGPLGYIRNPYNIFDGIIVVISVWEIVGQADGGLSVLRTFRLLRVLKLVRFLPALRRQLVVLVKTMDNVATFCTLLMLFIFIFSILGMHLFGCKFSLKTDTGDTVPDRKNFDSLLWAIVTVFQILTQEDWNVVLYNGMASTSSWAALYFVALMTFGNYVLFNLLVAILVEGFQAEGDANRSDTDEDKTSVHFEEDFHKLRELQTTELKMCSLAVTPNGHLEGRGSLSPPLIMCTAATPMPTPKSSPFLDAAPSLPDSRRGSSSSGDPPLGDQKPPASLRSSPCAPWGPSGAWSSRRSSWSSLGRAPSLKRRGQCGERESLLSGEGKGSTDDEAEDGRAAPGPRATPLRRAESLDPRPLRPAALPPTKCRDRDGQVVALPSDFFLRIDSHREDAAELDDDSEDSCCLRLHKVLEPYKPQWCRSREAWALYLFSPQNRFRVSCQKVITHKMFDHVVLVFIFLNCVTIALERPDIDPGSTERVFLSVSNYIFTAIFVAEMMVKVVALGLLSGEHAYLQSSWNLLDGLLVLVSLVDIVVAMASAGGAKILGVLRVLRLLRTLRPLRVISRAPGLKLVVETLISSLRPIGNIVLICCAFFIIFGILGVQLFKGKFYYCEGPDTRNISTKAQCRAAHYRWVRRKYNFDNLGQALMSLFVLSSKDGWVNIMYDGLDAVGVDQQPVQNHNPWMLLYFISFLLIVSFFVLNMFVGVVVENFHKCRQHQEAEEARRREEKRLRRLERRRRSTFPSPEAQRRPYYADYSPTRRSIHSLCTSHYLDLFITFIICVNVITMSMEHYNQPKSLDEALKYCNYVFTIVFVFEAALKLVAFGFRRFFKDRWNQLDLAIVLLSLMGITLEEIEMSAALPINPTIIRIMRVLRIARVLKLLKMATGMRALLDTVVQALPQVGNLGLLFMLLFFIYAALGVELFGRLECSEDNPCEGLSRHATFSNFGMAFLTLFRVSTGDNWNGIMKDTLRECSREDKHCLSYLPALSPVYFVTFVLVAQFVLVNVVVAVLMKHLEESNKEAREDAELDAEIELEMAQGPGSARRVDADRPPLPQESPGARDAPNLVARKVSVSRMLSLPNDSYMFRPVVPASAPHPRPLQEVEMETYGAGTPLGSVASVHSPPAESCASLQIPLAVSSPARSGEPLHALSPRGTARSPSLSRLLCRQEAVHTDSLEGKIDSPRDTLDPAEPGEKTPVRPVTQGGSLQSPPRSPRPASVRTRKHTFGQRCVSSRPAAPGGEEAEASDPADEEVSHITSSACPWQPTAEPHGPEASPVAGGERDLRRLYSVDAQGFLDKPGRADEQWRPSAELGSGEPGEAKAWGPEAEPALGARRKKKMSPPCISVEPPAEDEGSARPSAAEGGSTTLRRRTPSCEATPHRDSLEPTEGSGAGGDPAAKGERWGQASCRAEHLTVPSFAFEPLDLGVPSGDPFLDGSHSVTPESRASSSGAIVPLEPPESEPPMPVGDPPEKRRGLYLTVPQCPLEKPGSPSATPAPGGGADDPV
5-hydroxytryptamine receptor 4 (Homo sapiens), sequence (Q13639 whole entry): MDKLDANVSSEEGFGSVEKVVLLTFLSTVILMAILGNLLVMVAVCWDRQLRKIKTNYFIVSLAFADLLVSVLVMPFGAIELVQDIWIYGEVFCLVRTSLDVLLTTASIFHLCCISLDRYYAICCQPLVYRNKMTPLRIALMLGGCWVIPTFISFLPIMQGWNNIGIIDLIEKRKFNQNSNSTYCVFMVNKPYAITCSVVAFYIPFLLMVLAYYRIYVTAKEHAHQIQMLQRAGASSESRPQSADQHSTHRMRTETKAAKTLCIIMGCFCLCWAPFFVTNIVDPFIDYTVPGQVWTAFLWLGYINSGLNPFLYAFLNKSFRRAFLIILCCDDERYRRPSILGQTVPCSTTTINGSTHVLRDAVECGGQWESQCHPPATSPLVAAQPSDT
Potassium voltage-gated channel subfamily A member 5, sequence (P22460 whole entry): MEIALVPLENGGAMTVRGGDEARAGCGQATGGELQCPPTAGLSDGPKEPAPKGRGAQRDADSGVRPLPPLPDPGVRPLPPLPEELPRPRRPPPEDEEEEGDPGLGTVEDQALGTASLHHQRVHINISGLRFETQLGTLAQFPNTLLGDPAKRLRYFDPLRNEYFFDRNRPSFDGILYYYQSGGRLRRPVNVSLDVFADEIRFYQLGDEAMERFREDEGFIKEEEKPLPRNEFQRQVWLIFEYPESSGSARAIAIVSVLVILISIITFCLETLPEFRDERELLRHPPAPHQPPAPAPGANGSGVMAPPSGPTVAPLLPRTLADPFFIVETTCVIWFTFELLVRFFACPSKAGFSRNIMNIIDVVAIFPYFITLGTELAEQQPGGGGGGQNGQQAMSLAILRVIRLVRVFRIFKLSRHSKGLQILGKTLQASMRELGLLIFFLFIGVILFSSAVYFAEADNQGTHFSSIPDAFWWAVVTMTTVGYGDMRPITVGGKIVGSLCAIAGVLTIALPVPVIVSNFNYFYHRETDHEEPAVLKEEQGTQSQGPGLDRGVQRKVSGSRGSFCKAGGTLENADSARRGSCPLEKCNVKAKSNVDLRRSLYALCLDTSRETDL
Sodium-dependent noradrenaline transporter (Homo sapiens), sequence (P23975 whole entry): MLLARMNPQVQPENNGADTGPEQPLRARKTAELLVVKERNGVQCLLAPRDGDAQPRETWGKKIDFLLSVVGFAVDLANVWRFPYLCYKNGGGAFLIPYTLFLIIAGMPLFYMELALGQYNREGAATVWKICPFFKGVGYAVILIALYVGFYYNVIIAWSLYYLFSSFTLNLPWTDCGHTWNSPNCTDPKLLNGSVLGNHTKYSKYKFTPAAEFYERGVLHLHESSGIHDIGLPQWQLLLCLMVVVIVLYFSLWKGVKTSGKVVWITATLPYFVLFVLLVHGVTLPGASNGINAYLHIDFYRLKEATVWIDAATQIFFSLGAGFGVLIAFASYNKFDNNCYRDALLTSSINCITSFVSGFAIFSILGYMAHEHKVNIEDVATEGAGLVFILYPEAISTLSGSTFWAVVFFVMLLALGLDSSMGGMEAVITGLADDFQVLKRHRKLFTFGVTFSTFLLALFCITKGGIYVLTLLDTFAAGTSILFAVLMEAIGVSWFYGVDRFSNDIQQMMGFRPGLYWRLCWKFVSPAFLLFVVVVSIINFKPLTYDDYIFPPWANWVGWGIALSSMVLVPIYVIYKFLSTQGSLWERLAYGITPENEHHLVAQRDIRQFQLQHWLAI

`COc1ccc2ncc(=O)n(CCN3CCC(NCc4ccc5c(n4)NC(=O)CO5)CC3)c2c1`: in data set [1], the solubility was over 333 µM. Moreover, the MIC90 turned out to be 0.13 µg/mL (≈ 0.28 µM) against Escherichia coli [2], 4 µg/mL (≈ 8.61 µM) in the data set with Pseudomonas aeruginosa [4], 0.25 µg/mL (≈ 0.538 µM) with Escherichia coli [5] and 4 µg/mL (≈ 8.61 µM) in the data set with Klebsiella pneumoniae. The half-inhibitory concentration (IC50) in data set [3] was 0.0022 µM; in [16] it was over 100 µM; in data set [17], over 100 µM; in data set [18] it was over 100 µM. Besides, the Vd in data set [6] is 23 L/kg; in data set [10] it was 2 L/kg. Also, the half-life in [7] is 1.9 h; in [11], 13 h. Further, the AUC in data set [8] came to 190 ng·h/mL; in [12] it was 6800 ng·h/mL. The molecule further gave a clearance in data set [9] of 8.5 mL/min/kg. In addition, the inhibition in data set [13] turned out to be 61%; in data set [14] it was 99%; in data set [15], 77%.

Regarding `N[C@@H](Cn1c(=O)cnc2ccc(F)cc21)[C@H]1CC[C@H](NCc2ncc3c(n2)NC(=O)CO3)CC1`, the solubility in data set [1] is over 333 µM. Also, the MIC90 against Escherichia coli [2] is under 0.06 µg/mL; in the data set on Pseudomonas aeruginosa [4], 4 µg/mL (≈ 8.56 µM); in the data set with Escherichia coli [5] it was 1 µg/mL (≈ 2.14 µM); against Klebsiella pneumoniae it was 16 µg/mL (≈ 34.2 µM). In addition, the IC50 in data set [3] is 0.003 µM; in data set [16], over 100 µM; in [17] it was over 100 µM; in data set [18] it was over 100 µM. Also, the Vd in data set [6] turned out to be 9 L/kg; in [10], 4 L/kg. Besides, the half-life in data set [7] is 10 h; in [11] it was 9 h. Also, the AUC in data set [8] came to 3300 ng·h/mL; in data set [12] it was 12000 ng·h/mL. For the same molecule, in data set [9], the clearance was 14 mL/min/kg. The FC in the data set on Pseudomonas aeruginosa [19] was 2.5. In addition, the figures for the inhibition in [13], in data set [14] and in data set [15] were 9%, 7% and 32%, respectively. For the same molecule, the Activity result with Cavia porcellus is “Toxic”. Moreover, the fAUC/MIC in data set [20] is recorded as 12.

The solubility is the dissolved amount per volume that the medium holds. Read a high solubility as much dissolved substance. Usually MIC90 stands for an inhibitory concentration at the 90% level, which refers to growth in some studies and to a panel of isolates in others. Low readings indicate higher susceptibility, high ones lower susceptibility. The IC50 is the concentration that gives 50% inhibition. What is called Vd is a proportionality between amount in the body and measured concentration, not a real space. Higher therefore signals extensive tissue distribution. The half-life is the time needed for the level to fall by half in the phase considered. The term AUC denotes concentration integrated over time. Read a low AUC as less exposure. The clearance is the rate of elimination divided by the concentration. A low value points to inefficient removal. The inhibition is the share of the control response that was lost under treatment. A higher inhibition goes with strong suppression.
